Results from ChEMBL document CHEMBL4011658 (J Med Chem, 2017).
In brackets after ≈: the same amount, converted by molar mass. Activity calls are given as the source filed them. No cut-off for these calls is given here.

How the values were obtained:
Cryptococcus neoformans [1] = assay: Antifungal activity against Cryptococcus neoformans ATCC 90113 after 70 to 74 hrs by alamar blue dye based CLSI method; type: functional
SK-OV-3 = assay: Cytotoxicity against human SKOV3 cells assessed as reduction in cell viability after 48 hrs by neutral red uptake assay; type: cell-based; settings: sk-ov-3, 48 h
How it was run: (§1)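 Cells seeded at 25 000 per well and grown 24 h to confluence, then exposed to peptides up to 10 μg/mL for 48 h; viability by modified neutral red uptake; doxorubicin positive control, DMSO negative control.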

SK-MEL = assay: Cytotoxicity against human SK-MEL cells assessed as reduction in cell viability after 48 hrs by neutral red uptake assay; type: cell-based; how it was run: as §1
BT-549 = assay: Cytotoxicity against human BT549 cells assessed as reduction in cell viability after 48 hrs by neutral red uptake assay; type: cell-based; settings: bt-549, 48 h; how it was run: as §1
LLC-PK1 = assay: Cytotoxicity against pig LLC-PK1 cells assessed as reduction in cell viability after 48 hrs by neutral red uptake assay; type: cell-based, Sus scrofa; settings: llc-pk1, 48 h; how it was run: as §1
Vero = assay: Cytotoxicity against African green monkey Vero cells assessed as reduction in cell viability after 48 hrs by neutral red uptake assay; type: cell-based; settings: chlorocebus sabaeus; how it was run: as §1
[2] = Selectivity index, ratio of cytotoxicity against human SKOV3 cells to IC50 for Cryptococcus neoformans ATCC 90113; type: toxicity, cell-based; settings: read-out: Selectivity Index
[3] = Selectivity index, ratio of cytotoxicity against human SK-MEL cells to IC50 for Cryptococcus neoformans ATCC 90113; type: toxicity, cell-based; settings: read-out: Selectivity Index
[4] = Selectivity index, ratio of cytotoxicity against human BT549 cells to IC50 for Cryptococcus neoformans ATCC 90113; type: toxicity, cell-based; settings: read-out: Selectivity Index
[5] = Selectivity index, ratio of cytotoxicity against pig LLC-PK1 cells to IC50 for Cryptococcus neoformans ATCC 90113; type: toxicity, cell-based; settings: read-out: Selectivity Index
[6] = Selectivity index, ratio of cytotoxicity against African green monkey VERO cells to IC50 for Cryptococcus neoformans ATCC 90113; type: toxicity, cell-based; settings: read-out: Selectivity Index
Staphylococcus aureus [7] = assay: Antibacterial activity against Staphylococcus aureus ATCC 29213 after […] hrs by alamar blue dye based CLSI method; type: functional
Staphylococcus aureus [8] = assay: Antibacterial activity against methicillin-resistant Staphylococcus aureus ATCC 33591 after 16 to 20 hrs by alamar blue dye based CLSI method; type: functional
[9] = Selectivity index, ratio of cytotoxicity against human SKOV3 cells to IC50 for Staphylococcus aureus ATCC 29213; type: toxicity, cell-based; settings: read-out: Selectivity Index
How it was run: (§2)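 Selectivity index is the ratio CTX/IC50. For CTX, cells were seeded at 25 000 per well and grown 24 h, then exposed to peptide up to 10 μg/mL for 48 h, with viability by neutral red uptake. […] The inoculum was 5 × 10^5 CFU/mL, with OD530 read before and after incubation.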

[10] = Selectivity index, ratio of cytotoxicity against human SK-MEL cells to IC50 for Staphylococcus aureus ATCC 29213; type: toxicity, cell-based; settings: read-out: Selectivity Index; how it was run: as §2
[11] = Selectivity index, ratio of cytotoxicity against human BT549 cells to IC50 for Staphylococcus aureus ATCC 29213; type: toxicity, cell-based; settings: read-out: Selectivity Index; how it was run: as §2
[12] = Selectivity index, ratio of cytotoxicity against pig LLC-PK1 cells to IC50 for Staphylococcus aureus ATCC 29213; type: toxicity, cell-based; settings: read-out: Selectivity Index; how it was run: as §2
[13] = Selectivity index, ratio of cytotoxicity against African green monkey VERO cells to IC50 for Staphylococcus aureus ATCC 29213; type: toxicity, cell-based; settings: read-out: Selectivity Index; how it was run: as §2
[14] = Selectivity index, ratio of cytotoxicity against human SKOV3 cells to IC50 for methicillin-resistant Staphylococcus aureus ATCC 33591; type: toxicity, cell-based; settings: read-out: Selectivity Index
How it was run: (§3)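 Selectivity index is the ratio CTX/IC50. For CTX, cells were seeded at 25 000 per well and grown 24 h, then given peptide up to 10 μg/mL for 48 h, with neutral red uptake read-out. […] OD530 was read before and after 16−20 h at 35 °C.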

[15] = Selectivity index, ratio of cytotoxicity against human SK-MEL cells to IC50 for methicillin-resistant Staphylococcus aureus ATCC 33591; type: toxicity, cell-based; settings: read-out: Selectivity Index; how it was run: as §3
[16] = Selectivity index, ratio of cytotoxicity against human BT549 cells to IC50 for methicillin-resistant Staphylococcus aureus ATCC 33591; type: toxicity, cell-based; settings: read-out: Selectivity Index; how it was run: as §3
[17] = Selectivity index, ratio of cytotoxicity against pig LLC-PK1 cells to IC50 for methicillin-resistant Staphylococcus aureus ATCC 33591; type: toxicity, cell-based; settings: read-out: Selectivity Index; how it was run: as §3
[18] = Selectivity index, ratio of cytotoxicity against African green monkey VERO cells to IC50 for methicillin-resistant Staphylococcus aureus ATCC 33591; type: toxicity, cell-based; settings: read-out: Selectivity Index; how it was run: as §3
Escherichia coli = assay: Antibacterial activity against Escherichia coli ATCC 35218 after 16 to 20 hrs by alamar blue dye based CLSI method; type: functional
Candida = assay: Antifungal activity against Candida; type: functional
Aspergillus = assay: Antifungal activity against Aspergillus; type: functional
Cryptococcus neoformans [19] = assay: Antifungal activity against Cryptococcus neoformans ATCC 350 after 70 to 74 hrs by alamar blue dye based CLSI method; type: functional
Cryptococcus neoformans [20] = assay: Fungicidal activity against Cryptococcus neoformans ATCC 350 at 0.39 ug/ml up to 4 hrs by time kill assay; type: functional
[21] = Metabolic stability of the compound assessed as trypsin (unknown origin)-mediated compound hydrolysis at compound to trypsin ratio of 100 to 0.5 after 2 hrs by RP-HPLC analysis; type: ADME; settings: human
How it was run: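 Peptide:trypsin 100:0.5 mol/mol in 0.1 M NH4CO3, 0.1 mM CaCl2, pH 8.3, shaken at 37 °C, 200 rpm; aliquot analysed by RP-HPLC, retention time and peak intensity compared with untreated peptide; 2 h sampling per results text.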

Cryptococcus neoformans [22] = assay: Induction of membrane permeabilization in Cryptococcus neoformans ATCC 350 assessed as increase in propidium iodide uptake at 0.39 ug/ml after 1 hr by confocal microscopic analysis; type: functional
Cryptococcus neoformans [23] = assay: Induction of membrane permeabilization in Cryptococcus neoformans ATCC 350 at 0.39 ug/ml after 1 hr using FITC labeled compound by confocal microscopic analysis; type: functional
Cryptococcus neoformans [24] = assay: Induction of nuclear fragmentation in Cryptococcus neoformans ATCC 350 at 0.39 ug/ml after 1 hr by DAPI staining based confocal microscopic analysis; type: functional
Cryptococcus neoformans [25] = assay: Induction of morphological changes in Cryptococcus neoformans ATCC 350 assessed as cell wall breakage at 0.39 ug/ml after 1 hr by uranyl acetate/lead acetate staining based scanning electron microscopic analysis; type: functional
Cryptococcus neoformans [26] = assay: Disruption of cell wall membrane in Cryptococcus neoformans ATCC 350 at 0.39 ug/ml after 1 hr by uranyl acetate/lead acetate staining based transmission electron microscopic analysis; type: functional
Cryptococcus neoformans [27] = assay: Disruption of plasma membrane in Cryptococcus neoformans ATCC 350 at 0.39 ug/ml after 1 hr by uranyl acetate/lead acetate staining based transmission electron microscopic analysis; type: functional
Cryptococcus neoformans [28] = assay: Synergistic antifungal activity against Cryptococcus neoformans ATCC 350 in presence of fluconazole by checkerboard method; type: functional
Cryptococcus neoformans [29] = assay: Synergistic antifungal activity against Cryptococcus neoformans ATCC 350 in presence of amphotericin B by checkerboard method; type: functional
Cryptococcus neoformans [30] = assay: Synergistic antifungal activity against Cryptococcus neoformans ATCC 350 assessed as fold reduction in MIC in presence of fluconazole by checkerboard method relative to control; type: functional
Cryptococcus neoformans [31] = assay: Synergistic antifungal activity against Cryptococcus neoformans ATCC 350 assessed as fold reduction in MIC in presence of amphotericin B by checkerboard method relative to control; type: functional
Cryptococcus neoformans [32] = assay: Synergistic antifungal activity against Cryptococcus neoformans ATCC 350 assessed as fold reduction in fluconazole MIC by checkerboard method relative to fluconazole alone; type: functional
Cryptococcus neoformans [33] = assay: Synergistic antifungal activity against Cryptococcus neoformans ATCC 350 assessed as fold reduction in amphotericin B MIC by checkerboard method relative to amphotericin B alone; type: functional

With `COC(=O)[C@H](Cc1c[nH]c(-c2ccc(-c3ccccc3)cc2)n1)NC(=O)[C@H](Cc1c[nH]c2ccccc12)NC(=O)[C@@H](N)Cc1c[nH]c(-c2ccc(-c3ccccc3)cc2)n1` the IC50 (Cryptococcus neoformans [1]) was 0.35 µg/mL (≈ 0.439 µM), the MFC (Cryptococcus neoformans [1]) was 0.63 µg/mL (≈ 0.791 µM) and the MIC (Cryptococcus neoformans [1]) was 0.63 µg/mL (≈ 0.791 µM). The Activity (SK-OV-3) was greater than 10 µg/mL, the Activity (SK-MEL) was greater than 10 µg/mL and the Activity (BT-549) was greater than 10 µg/mL. It also gave an Activity (LLC-PK1) greater than 10 µg/mL, an Activity (Vero) greater than 10 µg/mL and a selectivity ratio [2] greater than 28.6. For the same compound, the selectivity ratio [3] was greater than 28.6, the selectivity ratio [4] was greater than 28.6 and the selectivity ratio [5] was greater than 28.6. For the same compound, the selectivity ratio [6] was greater than 28.6, the IC50 (Staphylococcus aureus [7]) was 2.56 µg/mL (≈ 3.21 µM) and the MBC (Staphylococcus aureus [7]) was greater than 20 µg/mL. It also gave an MIC (Staphylococcus aureus [7]) greater than 20 µg/mL, an IC50 (Staphylococcus aureus [8]) of 1.93 µg/mL (≈ 2.42 µM) and an MBC (Staphylococcus aureus [8]) of 10 µg/mL (≈ 12.5 µM). The MIC (Staphylococcus aureus [8]) was 5 µg/mL (≈ 6.27 µM), the selectivity ratio [9] was greater than 3.9 and the selectivity ratio [10] was greater than 3.9. The selectivity ratio [11] was greater than 3.9, the selectivity ratio [12] was greater than 3.9 and the selectivity ratio [13] was greater than 3.9. The selectivity ratio [14] was greater than 5.18, the selectivity ratio [15] was greater than 5.18 and the selectivity ratio [16] was greater than 5.18. For the same compound, the selectivity ratio [17] was greater than 5.18, the selectivity ratio [18] was greater than 5.18 and the Activity (Escherichia coli) was “inactive”. For the same compound, the Activity (Candida) was “inactive”, the Activity (Aspergillus) was “inactive” and the MIC (Cryptococcus neoformans [19]) was 0.44 µM (≈ 0.351 µg/mL). For the same compound, the Activity (Cryptococcus neoformans [20]) was “Active”, the Stability [21] was “Stable” and the Activity (Cryptococcus neoformans [22]) was “Active”. For the same compound, the Activity (Cryptococcus neoformans [23]) was “Active”, the Activity (Cryptococcus neoformans [24]) was “Active” and the Activity (Cryptococcus neoformans [25]) was “Active”. The Activity (Cryptococcus neoformans [26]) was “Active”, the Activity (Cryptococcus neoformans [27]) was “Active” and the “fractional inhibitory concentration index (FICI)” value (Cryptococcus neoformans [28]) was 0.308. The “fractional inhibitory concentration index (FICI)” value (Cryptococcus neoformans [29]) was 0.092, the “fold change (FC)” value (Cryptococcus neoformans [30]) was 16 and the “fold change (FC)” value (Cryptococcus neoformans [31]) was 32. For the same compound, the “fold change (FC)” value (Cryptococcus neoformans [32]) was 4 and the “fold change (FC)” value (Cryptococcus neoformans [33]) was 16.
